# Reference: ChEMBL document CHEMBL1153019, “Lignans with anti-HIV activity from Schisandra propinqua var. sinensis” (J Nat Prod, 2009)
# Key:
# [1] = Cytotoxicity against human C8166 cells by MTT assay; assay type: cell-based
# Outline: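 MTT read-out of C8166 cell viability, run in parallel with the anti-HIV-1 cytopathic-effect assay. AZT served as positive control, and CC50 was derived.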
# [2] = system: Human immunodeficiency virus 1; test: Antiviral activity against HIV1 3B in human C8166 cells assessed as inhibition of virus-induced cytopathogenicity; assay type: functional, organism-based; conditions: Human immunodeficiency virus 1, 3B
# Outline: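 HIV-1 cytopathic-effect inhibition in C8166 cells, run in parallel with the cytotoxicity test. AZT served as positive control, and EC50 was the read-out.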
# [3] = Selectivity index, ratio of CC50 for human C8166 cells to EC50 for HIV1 3B; assay type: toxicity, cell-based; conditions: read-out: Ratio CC50/EC50
EC50 [2],SMILES,CC50 [1],selectivity ratio [3]
22.9 µM,COc1cc2c(c(OC)c1OC)-c1c(cc3c(c1OC)OCO3)[C@H](OC(=O)c1ccccc1)[C@H](C)[C@](C)(O)[C@H]2OC(=O)c1ccccc1,> 200 µM,> 8.7
51.4 µM,COc1cc2c(c(OC)c1OC)-c1c(cc3c(c1OC)OCO3)[C@H](OC(=O)c1ccccc1)[C@H](C)[C@](C)(O)[C@H]2OC(=O)/C=C/c1ccccc1,> 200 µM,> 3.9
2.9 µM,COc1cc(C[C@@H](C)[C@@H](C)Cc2ccc(OC)c(OC)c2)ccc1O,17.2 µM,5.8
15.4 µM,C/C=C(\C)C(=O)O[C@H]1c2cc(OC)c(OC)c(OC)c2-c2c(cc3c(c2OC)OCO3)[C@H](OC(=O)c2ccccc2)[C@H](C)[C@H]1C,78.2 µM,5.1
7.9 µM,C/C=C(\C)C(=O)O[C@H]1c2cc(OC)c(OC)c(OC)c2-c2c(cc3c(c2OC)OCO3)[C@H](OC(=O)/C=C/c2ccccc2)[C@H](C)[C@]1(C)O,> 200 µM,> 25.2
6.8 µM,COc1ccc([C@@H]2O[C@H](c3ccc4c(c3)OCO4)[C@@H](C)[C@@H]2C)cc1O,19.9 µM,2.9
15.5 µM,COc1ccc([C@H]2O[C@H](c3ccc4c(c3)OCO4)[C@@H](C)[C@H]2C)cc1OC,104 µM,6.7
28.7 µM,CCCCCC(=O)O[C@H]1c2cc3c(c(OC)c2-c2c(cc(OC)c(OC)c2OC)[C@H](OC(=O)c2ccccc2)[C@@](C)(O)[C@H]1C)OCO3,119 µM,4.1
20.4 µM,COc1cc2c(c(OC)c1OC)-c1c(cc3c(c1OC)OCO3)C(=O)[C@@H](C)[C@@H](C)C2,> 200 µM,> 9.8
4.5 µM,COc1cc2c(cc1O)C[C@@H](C)[C@@H](C)[C@@H]2c1ccc(OC)c(OC)c1,30 µM,6.7
7.7 µM,COc1ccc([C@H]2O[C@@H](c3ccc(OC)c(OC)c3)[C@H](C)[C@@H]2C)cc1OC [GALGRAVIN],43.4 µM,5.6
9.9 µM,C/C=C(/C)C(=O)O[C@H]1c2cc(OC)c(OC)c(OC)c2-c2c(cc3c(c2OC)OCO3)[C@H](OC(C)=O)[C@H](C)[C@@H]1C [INTERIOTHERIN C],> 200 µM,> 20.2
79.1 µM,COc1cc2c(c(OC)c1OC)-c1c(cc3c(c1OC)OCO3)[C@H](OC(C)=O)[C@H](C)[C@H](C)C2 [KADSURIN],> 200 µM,> 2.5
4 µM,COc1cc(C[C@@H](C)[C@@H](C)Cc2ccc(O)c(OC)c2)ccc1O [MESODIHYDROGUAIARETIC ACID],24.9 µM,6.2
15.7 µM,C/C=C(\C)C(=O)Oc1c(OC)c(OC)cc2c1-c1c(cc(OC)c(OC)c1OC)[C@H](O)[C@H](C)[C@H](C)C2 [METHYL SCHISANTHERIN F],> 200 µM,> 12.7
14.8 µM,COc1ccc(C[C@@H](C)[C@@H](C)Cc2ccc(OC)c(OC)c2)cc1OC [TERAMEPROCOL],28.8 µM,2
29.8 µM,CC[C@H](C)C(=O)Oc1c(OC)c(OC)cc2c1-c1c(cc(OC)c(OC)c1OC)[C@H](O)[C@H](C)[C@H](C)C2 [TIEGUSANIN A],> 200 µM,> 6.7
18.5 µM,COc1cc2c(c(OC)c1OC)-c1c(cc(OC)c(OC)c1OC(=O)c1ccccc1)[C@H](O)[C@H](C)[C@H](C)C2 [TIEGUSANIN C],> 200 µM,> 10.8
7.3 µM,COc1c(O)cc2c(c1OC)-c1c(cc3c(c1OC)OCO3)C[C@@H](C)[C@@H](C)[C@H]2OC(=O)/C=C/c1ccccc1 [TIEGUSANIN L],74.1 µM,10.2
9.4 µM,COc1ccc(CC(C)C(C)Cc2cc(OC)c(OC)c(OC)c2)cc1OC (stereo not drawn) [TIEGUSANIN N],24.5 µM,2.6
0.00195 µM,Cc1cn([C@H]2C[C@H](N=[N+]=[N-])[C@@H](CO)O2)c(=O)[nH]c1=O [ZIDOVUDINE],> 1000 µM,> 500000
